Data: ChEMBL document CHEMBL3407479, “Structure-activity relationship for the oxadiazole class of antibiotics” (J Med Chem, 2015)
In brackets after ≈: the same amount, converted by molar mass. Activity calls are given as the source filed them. No cut-off for these calls is given here.

Tests used:
Bacillus cereus = assay: Antibacterial activity against Bacillus cereus ATCC 13061 after 16 to 20 hrs by broth microdilution method; type: functional
[1] = Terminal half life in ICR mouse at 20 mg/kg, iv; type: ADME, organism-based; set-up: dose 20 mg/kg, route intravenous; details: in vivo, read-out: beta t1/2 (converted)
Staphylococcus aureus [2] = assay: Antibacterial activity against methicillin-resistant Staphylococcus aureus ATCC 27660 in ICR mouse peritonitis infection model assessed as survival rate at 20 mg/kg, iv administered at 0.5 and 7.5 hrs post infection measured for 48 hrs; type: functional, organism-based; set-up: dose 20 mg/kg
Method in brief: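 Female ICR mice, 6–8 weeks, ~20 g, n = 6 per group. Bacteria at 10^8 cfu/mL mixed 1:1 with 10% mucin just before use; 0.5 mL given ip (final 5×10^7 cfu/mL, 5% mucin). Compound at 20 mg/kg iv by tail vein, twice, at 30 min and 7.5 h post-infection. […] Survivors counted at 48 h.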

Mus musculus [3] = assay: AUC (0 to 24 hrs) in ICR mouse at 20 mg/kg, iv; type: ADME, organism-based, Plasma; set-up: time < 24 hr, dose 20 mg/kg, route intravenous; details: in vivo
[4] = Volume of distribution in ICR mouse at 20 mg/kg, iv; type: ADME, organism-based; set-up: dose 20 mg/kg, route intravenous; details: in vivo
Staphylococcus aureus [5] = assay: Antibacterial activity against methicillin-resistant Staphylococcus aureus ATCC 27660 in po dosed ICR mouse peritonitis infection model assessed as survival rate administered at 1 hr post infection; type: functional; details: ATCC 27660, po
Method in brief: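 Female ICR mice, 6–8 weeks, given 0.5 mL ip of S. aureus (final 5×10^7 cfu/mL in 5% mucin). Six mice per dose level; a single oral dose at 1 h post-infection.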

Enterococcus faecium [6] = assay: Antibacterial activity against Enterococcus faecium NCTC 7171 after 16 to 20 hrs by broth microdilution method; type: functional
[7] = Clearance in ICR mouse at 20 mg/kg, iv; type: ADME, organism-based; set-up: dose 20 mg/kg, route intravenous; details: in vivo
[8] = system: Staphylococcus haemolyticus; assay: Antibacterial activity against Staphylococcus haemolyticus ATCC 29970 after 16 to 20 hrs by broth microdilution method; type: functional
Staphylococcus aureus [9] = assay: Antibacterial activity against methicillin-resistant Staphylococcus aureus ATCC 27660 in po dosed ICR mouse peritonitis infection model assessed as survival rate administered at 0.5 and 7.5 hrs post infection; type: functional; details: ATCC 27660, po
[10] = Elimination half life in ICR mouse at 20 mg/kg, po; type: ADME, organism-based; set-up: dose 20 mg/kg, route oral; details: in vivo, read-out: beta t1/2 (converted)
[11] = Primary phase half life in ICR mouse at 20 mg/kg, iv; type: ADME, organism-based; set-up: dose 20 mg/kg, route intravenous; details: in vivo, read-out: alphat1/2
Enterococcus faecalis = assay: Antibacterial activity against vancomycin-resistant Enterococcus faecalis 99 clinical isolate after 16 to 20 hrs by broth microdilution method; type: functional
[12] = Tmax in ICR mouse at 20 mg/kg, po; type: ADME, organism-based; set-up: dose 20 mg/kg, route oral; details: in vivo
Streptococcus pyogenes = assay: Antibacterial activity against Streptococcus pyogenes ATCC 49399 after 16 to 20 hrs by broth microdilution method; type: functional
[13] = Cmax in ICR mouse at 20 mg/kg, po; type: ADME, organism-based; set-up: dose 20 mg/kg, route oral; details: in vivo
[14] = Distribution phase half life in ICR mouse at 20 mg/kg, po; type: ADME, organism-based; set-up: dose 20 mg/kg, route oral; details: in vivo, read-out: alphat1/2 (converted)
[15] = system: Staphylococcus epidermidis; assay: Antibacterial activity against Staphylococcus epidermidis ATCC 35547 after 16 to 20 hrs by broth microdilution method; type: functional
Staphylococcus aureus [16] = assay: Antibacterial activity against methicillin-resistant Staphylococcus aureus ATCC 27660 in iv dosed ICR mouse peritonitis infection model assessed as survival rate administered at 0.5 and 7.5 hrs post infection; type: functional; details: ATCC 27660, iv
Staphylococcus aureus [17] = assay: Bactericidal activity against methicillin-sensitive Staphylococcus aureus ATCC 29213 after 48 hrs; type: functional; details: ATCC 29213, 48 h
Enterococcus faecium [18] = assay: Ratio of MBC to MIC for Enterococcus faecium NCTC 7171; type: functional
Streptococcus oralis = assay: Antibacterial activity against Streptococcus oralis ATCC 9811 after 16 to 20 hrs by broth microdilution method; type: functional
[19] = AUC (0 to infinity) in ICR mouse at 20 mg/kg, po; type: ADME, organism-based; set-up: time infinity, dose 20 mg/kg, route oral; details: plasma
Mus musculus [20] = assay: AUC (0 to 24 hrs) in ICR mouse at 20 mg/kg, po; type: ADME, organism-based, Plasma; set-up: time < 24 hr, dose 20 mg/kg, route oral; details: in vivo
Staphylococcus aureus [21] = assay: Antibacterial activity against vancomycin/methicillin-resistant Staphylococcus aureus VRS1 clinical isolate after 16 to 20 hrs by broth microdilution method; type: functional
[22] = Plasma protein binding in human at 10 uM after 6 hrs by equilibrium dialysis assay; type: ADME, cell-free
Staphylococcus aureus [23] = assay: Antibacterial activity against methicillin-sensitive Staphylococcus aureus ATCC 29213 after 16 to 20 hrs by broth microdilution method; type: functional
[24] = AUC (0 to infinity) in ICR mouse at 20 mg/kg, iv; type: ADME, organism-based; set-up: time infinity, dose 20 mg/kg, route intravenous; details: plasma
HepG2 = assay: Cytotoxicity against human HepG2 cells assessed as cell viability after 16 hrs by XTT assay; type: cell-based; details: HepG2, 16 h
Method in brief: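 HepG2 cells were run in triplicate in an XTT viability assay. IC50 was derived from the concentration–response data.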

FC(F)(F)c1ccc(Oc2ccc(-c3noc(-c4ccc5[nH]ccc5c4)n3)cc2)cc1
MIC (Bacillus cereus): 16 µg/mL (≈ 38 µM) | half-life [1]: 576 min | Activity (Staphylococcus aureus [2]): Active | AUC (Mus musculus [3]): 3140 µg·min/mL | Vd [4]: 4.73 L/kg | ED50 (Staphylococcus aureus [5]): 3.1 mg/kg | MIC (Enterococcus faecium [6]): 2 µg/mL (≈ 4.75 µM) | clearance [7]: 5.68 mL/min/kg | MIC [8]: 8 µg/mL (≈ 19 µM) | ED50 (Staphylococcus aureus [9]): 1.7 mg/kg | half-life [10]: 1120 min | half-life [11]: 0.54 min | MIC (Enterococcus faecalis): 16 µg/mL (≈ 38 µM) | Tmax [12]: 6 h | MIC (Streptococcus pyogenes): 64 µg/mL (≈ 152 µM) | Cmax [13]: 2340 ng/mL | half-life [14]: 954 min | MIC [15]: 4 µg/mL (≈ 9.49 µM) | ED50 (Staphylococcus aureus [16]): 7.6 mg/kg | MBC (Staphylococcus aureus [17]): 2 µg/mL (≈ 4.75 µM) | Ratio (Enterococcus faecium [18]): 2 | MIC (Streptococcus oralis): 128 µg/mL (≈ 304 µM) | AUC(0-inf) [19]: 67700 ng·h/mL | AUC (Mus musculus [20]): 3060 µg·min/mL | MIC (Staphylococcus aureus [21]): 1 µg/mL (≈ 2.37 µM) | PPB [22]: 98.2% | MIC (Staphylococcus aureus [23]): 2 µg/mL (≈ 4.75 µM) | AUC(0-inf) [24]: 58700 ng·h/mL | IC50 (HepG2): 75.7 µg/mL (≈ 180 µM)
